≈ marks a conversion by molar mass, not a printed value.
What was measured:
[1] = system: Mycobacterium tuberculosis; assay: Antimicrobial activity against Mycobacterium tuberculosis assessed as growth inhibition at 100 uM after 8 days under aerobic condition by alamar blue assay; assay type: functional; conditions: 192 h
[2] = system: Mycobacterium tuberculosis; assay: Antimicrobial activity against Mycobacterium tuberculosis after 11 days under anaerobic condition by luminescence-based low oxygen recovery assay; assay type: functional; conditions: 264 h
[3] = system: Mycobacterium tuberculosis; assay: Antimicrobial activity against Mycobacterium tuberculosis assessed as growth inhibition at 100 uM after 11 days under anaerobic condition by luminescence-based low oxygen recovery assay; assay type: functional; conditions: 264 h
[4] = system: Mycobacterium tuberculosis; assay: Antimicrobial activity against Mycobacterium tuberculosis after 8 days in aerobic condition by alamar blue assay; assay type: functional; conditions: 192 h
Method in brief: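 Replicating M. tb was tested in an 8-day microplate assay. Alamar blue was added on day 7 to measure growth. The MIC was taken as the lowest drug concentration giving >90% inhibition.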

Vero = assay: Cytotoxicity against african green monkey Vero cells after 72 hrs; assay type: cell-based; conditions: Chlorocebus sabaeus
Method in brief: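 VERO (CCL-81) monolayers exposed 72 h to 3-fold serial dilutions of compound. Viability read by tetrazolium dye reduction, product absorbance at 490 nm. Untreated cells set 0% inhibition, SDS-lysed cells 100% inhibition.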

| SMILES | inhibition at 100 µM [1] [%] | MIC [2] [µM] | inhibition at 100 µM [3] [%] | MIC [4] [µM] | IC50 (Vero) [µM] |
| --- | --- | --- | --- | --- | --- |
| CN1CC(OCc2ccc(OCc3ccccc3)cc2)Cn2nc([N+](=O)[O-])cc21 (stereo unspecified) | 58 | > 128 | 3 | > 128 | > 128 |
| CN1CC(OCc2ccc(OC(F)(F)F)cc2)Cn2nc([N+](=O)[O-])cc21 (stereo unspecified) | 61 | > 128 | 37 | > 128 | > 128 |
| O=[N+]([O-])c1nc2n(n1)C[C@@H](OCc1ccc(OC(F)(F)F)cc1)CO2 | 84 | – | – | > 128 | > 128 |
| O=[N+]([O-])c1cn2c(n1)CCC(OCc1ccc(OCc3ccccc3)cc1)C2 (stereo unspecified) | 5 | > 128 | 49 | > 128 | – |
| O=[N+]([O-])c1cn2c(n1)S(=O)(=O)CC(OCc1ccc(OCc3ccccc3)cc1)C2 (stereo unspecified) | 61 | > 128 | 79 | > 128 | > 128 |
| O=[N+]([O-])c1cn2c(n1)OCC(OCc1ccc(OCc3ccccc3)cc1)C2 (stereo unspecified) | – | – | – | – | > 128 |
| O=[N+]([O-])c1cn2c(n1)SCC(OCc1ccc(OCc3ccccc3)cc1)C2 (stereo unspecified) | – | 11 (≈ 4.37 µg/mL) | – | 1.1 (≈ 0.437 µg/mL) | > 128 |
| O=[N+]([O-])c1cc2n(n1)CC(OCc1ccc(OCc3ccccc3)cc1)CN2 (stereo unspecified) | 55 | > 128 | 41 | > 128 | – |
| O=[N+]([O-])c1cn2c(n1)[S+]([O-])CC(OCc1ccc(OC(F)(F)F)cc1)C2 (stereo unspecified) | 87 | 92 (≈ 36 µg/mL) | – | > 128 | > 128 |
| O=[N+]([O-])c1cn2c(n1)S(=O)(=O)CC(OCc1ccc(OC(F)(F)F)cc1)C2 (stereo unspecified) | 89 | 89 (≈ 36.3 µg/mL) | – | > 128 | > 128 |
| O=[N+]([O-])c1cn2c(n1)CCC(OCc1ccc(OC(F)(F)F)cc1)C2 (stereo unspecified) | – | > 128 | 75 | 126 (≈ 45 µg/mL) | – |
| O=[N+]([O-])c1cc2n(n1)CC(OCc1ccc(OCc3ccccc3)cc1)CO2 (stereo unspecified) | 38 | > 128 | 19 | > 128 | 82 |
| O=[N+]([O-])c1cc2n(n1)CC(OCc1ccc(OC(F)(F)F)cc1)CO2 (stereo unspecified) | 89 | – | 86 | > 128 | 88 |
| O=[N+]([O-])c1cn2c(n1)NCC(OCc1ccc(OC(F)(F)F)cc1)C2 (stereo unspecified) | 63 | > 128 | 64 | > 128 | – |
| O=[N+]([O-])c1cn2c(n1)[S+]([O-])CC(OCc1ccc(OCc3ccccc3)cc1)C2 (stereo unspecified) | 23 | > 128 | 20 | > 128 | 63 |
| O=[N+]([O-])c1cn2c(n1)OCC(OCc1ccc(OC(F)(F)F)cc1)C2 (stereo unspecified) | – | – | – | – | > 128 |
| O=[N+]([O-])c1cc2n(n1)CC(OCc1ccc(OC(F)(F)F)cc1)CN2 (stereo unspecified) | 61 | 111 (≈ 39.8 µg/mL) | – | > 128 | – |
| O=[N+]([O-])c1nc2n(n1)C[C@H](OCc1ccc(OCc3ccccc3)cc1)CO2 | 18 | – | – | > 128 | – |
| O=[N+]([O-])c1cn2c(n1)SCC(OCc1ccc(OC(F)(F)F)cc1)C2 (stereo unspecified) | – | 13 (≈ 4.88 µg/mL) | – | 1.1 (≈ 0.413 µg/mL) | > 128 |
| O=[N+]([O-])c1nc2n(n1)C[C@H](OCc1ccc(OC(F)(F)F)cc1)CO2 | 81 | – | – | > 128 | > 128 |
